From ChEMBL document CHEMBL1142155, “Human beta-defensins kill Candida albicans in an energy-dependent and salt-sensitive manner without causing membrane disruption” (2007)
Active and inactive are the calls of the source. The rule behind the calls is not given here.

How the values were obtained:
Candida albicans [1] = assay: Induction of membrane permeabilization in Candida albicans assessed as calcein release at 11.6 uM after 90 min; assay type: functional
How it was run: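 Early-stationary C. albicans loaded with 5 μM (final) calcein-AM, 2 h room temperature, washed four times; 10⁶ cells with peptide, fluorescence (ex 485/em 530 nm) read every 5 min for 90 min; 100% from boiled cells (10 min), background from untreated cells; % release = (I_r − I_bkg)/(I_int − I_bkg) × 100; three independent experiments, mean ± SD.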

Candida albicans [2] = assay: Induction of ATP efflux in Candida albicans CAF4-2 at 11.6 uM; assay type: functional, organism-based
How it was run: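 C. albicans CAF4-2 (10⁴ cells) mixed with peptide (Hst 5 31 μM, hBD-2 11.6 μM, hBD-3 1 μM), some cells pretreated 2 h with 1 mM NaN₃; extracellular ATP read by luminometry at 0, 5, 15, 30, 45 and 60 min; quantified against per-experiment ATP standard curves as pmol ATP per 10⁴ cells.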

Nakaseomyces glabratus [3] = assay: Fungicidal activity against Candida glabrata 932474 at 31 uM; assay type: functional
Candida albicans [4] = assay: Induction of ATP efflux in Candida albicans CAF4-2 at 31 uM; assay type: functional, organism-based
How it was run: (§1)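 10⁴ C. albicans cells given 31 μM Hst 5 or 1 μM hBD-3, with or without 2 h pretreatment in 1 mM NaN₃. Extracellular ATP read by luminometry at 0, 5, 15, 30, 45 and 60 min. Values come from per-experiment ATP standard curves, as pmol ATP per 10⁴ cells.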

Nakaseomyces glabratus [5] = assay: Fungicidal activity against Candida glabrata 931010 at 31 uM; assay type: functional
Candida albicans [6] = assay: Induction of ATP efflux in Candida albicans CAF4-2 at 31 uM in presence of 1 mM sodium azide; assay type: functional, organism-based; how it was run: as §1
Candida albicans [7] = assay: Induction of membrane permeabilization in Candida albicans assessed as calcein release at 32 uM after 90 min; assay type: functional
How it was run: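 Early-stationary yeast washed in 10 mM NaPB, loaded at 10⁷/ml with 5 μM (final) calcein-AM for 2 h at room temperature, then washed four times; 10⁶ cells given 0.8 μM hBD-3 or 32 μM Hst 5. Fluorescence (ex 485/em 530 nm) read every 5 min for 90 min. Percent release = (I_r − I_bkg)/(I_int − I_bkg) × 100, where I_int comes from boiling 10 min. Mean ± SD of three experiments.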

Candida albicans [8] = assay: Fungicidal activity against Candida albicans CAF4-2 at 31 uM; assay type: functional
Nakaseomyces glabratus [9] = assay: Fungicidal activity against Candida glabrata 932474 at 0.8 uM; assay type: functional
Candida albicans [10] = assay: Cell death in Candida albicans CAF4-2 at <= 0.6 uM in the presence of 1 mM NaN3 relative to control; assay type: functional
Candida albicans [11] = assay: Fungicidal activity against Candida albicans CAF4-2 at 0.8 uM; assay type: functional
Candida albicans [12] = assay: Antimicrobial activity against Candida albicans at 1.0 uM in presence of 50 mM NaPB; assay type: functional
How it was run: (§2)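 YNB-grown yeast washed twice and resuspended at 10⁶ cells/ml in 10, 20, 50 or 100 mM sodium phosphate buffer, pH 7.4; peptide 0.2 to 1.0 μM for 1 h at 30°C. Diluted aliquots of 500 cells plated on YNB agar, 48 h at room temperature. Loss of viability = [1 − (treated colonies/buffer-only colonies)] × 100; at least three independent experiments.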

Candida albicans [13] = assay: Antimicrobial activity against Candida albicans at 1.0 uM in presence of 20 mM NaPB; assay type: functional; how it was run: as §2
Candida albicans [14] = assay: Antimicrobial activity against Candida albicans at 1.0 uM in presence of 10 mM NaPB; assay type: functional; how it was run: as §2
Candida albicans [15] = assay: Cell death in Candida albicans CAF4-2 at >= 0.8 uM in presence of 1 mM NaN3 relative to control
Nakaseomyces glabratus [16] = assay: Fungicidal activity against Candida glabrata 931010 at 0.8 uM; assay type: functional
Candida albicans [17] = assay: Survival of Candida albicans at 11.6 uM in presence of 0.5 mM CaCl2; assay type: functional
How it was run: (§3)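 Cells at 10⁶/ml in 10 mM sodium phosphate pH 7.4 supplemented with 0.5, 1, 5 or 25 mM CaCl₂, MgCl₂, NaCl or KCl; hBD-2 11.6 μM for 1 h at 30°C; colonies counted on YNB agar after 48 h at room temperature; survival relative to buffer-only cells; at least three independent experiments, mean ± SD.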

Candida albicans [18] = assay: Antimicrobial activity against Candida albicans at 11.6 uM in presence of 10 mM NaPB; assay type: functional
How it was run: (§4)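 YNB-grown C. albicans (CAF4-2) washed and resuspended at 10⁶ cells/ml in 10, 20, 50 or 100 mM sodium phosphate buffer pH 7.4; peptide 2.9 to 11.6 μM, 1 h at 30°C; 500-cell aliquots plated on YNB agar, 48 h room temperature; loss of viability = [1 − (treated/buffer-only colonies)] × 100; at least three independent experiments, mean ± SD.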

Candida albicans [19] = assay: Cell death in Candida albicans CAF4-2 in presence of 1 mM NaN3 relative to control; assay type: functional
Candida albicans [20] = assay: Antimicrobial activity against Candida albicans at 11.6 uM in presence of 20 mM NaPB; assay type: functional; how it was run: as §4
Candida albicans [21] = assay: Survival of Candida albicans at 11.6 uM in presence of 0.5 mM KCl; assay type: functional; how it was run: as §3
Nakaseomyces glabratus [22] = assay: Fungicidal activity against Candida glabrata 931010 at 11.6 uM; assay type: functional
How it was run: (§5)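 C. albicans CAF4-2 and C. glabrata 931010 or 932474 at 10⁶/ml in 10 mM sodium phosphate pH 7.4, exposed to one peptide concentration (Hst 5 31 μM, hBD-2 11.6 μM, hBD-3 0.8 μM); 500-cell aliquots plated on YNB agar for 48 h at room temperature; loss of viability versus buffer-only control; triplicate.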

Candida albicans [23] = assay: Fungicidal activity against Candida albicans CAF4-2 at 11.6 uM; assay type: functional; how it was run: as §5
Candida albicans [24] = assay: Survival of Candida albicans at 11.6 uM in presence of 5 mM MgCl2; assay type: functional; how it was run: as §3
Candida albicans [25] = assay: Survival of Candida albicans at 11.6 uM in presence of 0.5 mM NaCl; assay type: functional; how it was run: as §3
Candida albicans [26] = assay: Survival of Candida albicans at 11.6 uM in presence of 5 mM CaCl2; assay type: functional; how it was run: as §3
Candida albicans [27] = assay: Survival of Candida albicans at 11.6 uM in presence of 0.5 mM MgCl2; assay type: functional; how it was run: as §3
Candida albicans [28] = assay: Antimicrobial activity against Candida albicans at 11.6 uM in presence of 50 mM NaPB; assay type: functional; how it was run: as §4
Candida albicans [29] = assay: Antimicrobial activity against Candida albicans at 11.6 uM in presence of 100 mM NaPB; assay type: functional; how it was run: as §4
Nakaseomyces glabratus [30] = assay: Fungicidal activity against Candida glabrata 932474 at 11.6 uM; assay type: functional; how it was run: as §5

`CC[C@H](C)[C@H](NC(=O)CN)C(=O)NCC(=O)N[C@@H](CC(=O)O)C(=O)N1CCC[C@H]1C(=O)N[C@H](C(=O)N[C@H](C(=O)N[C@@H](CS)C(=O)N[C@@H](CC(C)C)C(=O)N[C@@H](CCCCN)C(=O)N[C@@H](CO)C(=O)NCC(=O)N[C@@H](C)C(=O)N[C@H](C(=O)N[C@@H](CS)C(=O)N[C@@H](Cc1cnc[nH]1)C(=O)N1CCC[C@H]1C(=O)N[C@H](C(=O)N[C@@H](Cc1ccccc1)C(=O)N[C@@H](CS)C(=O)N1CCC[C@H]1C(=O)N[C@@H](CCCNC(=N)N)C(=O)N[C@@H](CCCNC(=N)N)C(=O)N[C@@H](Cc1ccc(O)cc1)C(=O)N[C@@H](CCCCN)C(=O)N[C@@H](CCC(N)=O)C(=O)N[C@H](C(=O)NCC(=O)N[C@H](C(=O)N[C@@H](CS)C(=O)NCC(=O)N[C@@H](CC(C)C)C(=O)N1CCC[C@H]1C(=O)NCC(=O)N[C@H](C(=O)N[C@@H](CCCCN)C(=O)N[C@@H](CS)C(=O)N[C@@H](CS)C(=O)N[C@@H](CCCCN)C(=O)N[C@@H](CCCCN)C(=O)N1CCC[C@H]1C(=O)O)[C@H](C)O)[C@H](C)O)[C@@H](C)CC)C(C)C)[C@@H](C)CC)[C@H](C)O)C(C)C` was tested, and the Activity (Candida albicans [1]) was 10.3% and the Activity (Candida albicans [2]) was “Active”.

With `C[C@H](NC(=O)[C@H](Cc1cnc[nH]1)NC(=O)[C@H](CO)NC(=O)[C@@H](N)CC(=O)O)C(=O)N[C@@H](CCCCN)C(=O)N[C@@H](CCCNC(=N)N)C(=O)N[C@@H](Cc1cnc[nH]1)C(=O)N[C@@H](Cc1cnc[nH]1)C(=O)NCC(=O)N[C@@H](Cc1ccc(O)cc1)C(=O)N[C@@H](CCCCN)C(=O)N[C@@H](CCCNC(=N)N)C(=O)N[C@@H](CCCCN)C(=O)N[C@@H](Cc1ccccc1)C(=O)N[C@@H](Cc1cnc[nH]1)C(=O)N[C@@H](CCC(=O)O)C(=O)N[C@@H](CCCCN)C(=O)N[C@@H](Cc1cnc[nH]1)C(=O)N[C@@H](Cc1cnc[nH]1)C(=O)N[C@@H](CO)C(=O)N[C@@H](Cc1cnc[nH]1)C(=O)N[C@@H](CCCNC(=N)N)C(=O)NCC(=O)N[C@@H](Cc1ccc(O)cc1)C(=O)O` [HISTATIN 5] the Activity (Nakaseomyces glabratus [3]) was 29.4%, the Activity (Candida albicans [4]) was “Active” and the Activity (Nakaseomyces glabratus [5]) was 12.2%. The Activity (Candida albicans [6]) was “inactive”, the Activity (Candida albicans [7]) was 11% and the Activity (Candida albicans [8]) was 97.5%.

With `CC[C@H](C)[C@H](NC(=O)CN)C(=O)N[C@H](C(=O)N[C@@H](CC(N)=O)C(=O)N[C@H](C(=O)N[C@@H](CC(C)C)C(=O)N[C@@H](CCC(N)=O)C(=O)N[C@@H](CCCCN)C(=O)N[C@@H](Cc1ccc(O)cc1)C(=O)N[C@@H](Cc1ccc(O)cc1)C(=O)N[C@@H](CS)C(=O)N[C@@H](CCCNC(=N)N)C(=O)N[C@H](C(=O)N[C@@H](CCCNC(=N)N)C(=O)NCC(=O)NCC(=O)N[C@@H](CCCNC(=N)N)C(=O)N[C@@H](CS)C(=O)N[C@@H](C)C(=O)N[C@H](C(=O)N[C@@H](CC(C)C)C(=O)N[C@@H](CO)C(=O)N[C@@H](CS)C(=O)N[C@@H](CC(C)C)C(=O)N1CCC[C@H]1C(=O)N[C@@H](CCCCN)C(=O)N[C@@H](CCC(=O)O)C(=O)N[C@@H](CCC(=O)O)C(=O)N[C@@H](CCC(N)=O)C(=O)N[C@H](C(=O)NCC(=O)N[C@@H](CCCCN)C(=O)N[C@@H](CS)C(=O)N[C@@H](CO)C(=O)N[C@H](C(=O)N[C@@H](CCCNC(=N)N)C(=O)NCC(=O)N[C@@H](CCCNC(=N)N)C(=O)N[C@@H](CCCCN)C(=O)N[C@@H](CS)C(=O)N[C@@H](CS)C(=O)N[C@@H](CCCNC(=N)N)C(=O)N[C@@H](CCCNC(=N)N)C(=O)N[C@@H](CCCCN)C(=O)N[C@@H](CCCCN)C(=O)O)[C@@H](C)O)[C@@H](C)CC)C(C)C)C(C)C)[C@@H](C)O)[C@@H](C)CC` the Activity (Nakaseomyces glabratus [9]) was 53.2%, the Activity (Candida albicans [10]) was under 10% and the Activity (Candida albicans [11]) was 98.2%. The Activity (Candida albicans [12]) was 18%, the Activity (Candida albicans [13]) was 63% and the Activity (Candida albicans [14]) was 98.2%. For the same molecule, the Activity (Candida albicans [15]) was 36% and the Activity (Nakaseomyces glabratus [16]) was 11.5%.

`CC[C@H](C)[C@H](NC(=O)CN)C(=O)NCC(=O)N[C@@H](CC(=O)O)C(=O)N1CCC[C@H]1C(=O)N[C@H](C(=O)N[C@H](C(=O)N[C@@H](CS)C(=O)N[C@@H](CC(C)C)C(=O)N[C@@H](CCCCN)C(=O)N[C@@H](CO)C(=O)NCC(=O)N[C@@H](C)C(=O)N[C@H](C(=O)N[C@@H](CS)C(=O)N[C@@H](Cc1cnc[nH]1)C(=O)N1CCC[C@H]1C(=O)N[C@H](C(=O)N[C@@H](Cc1ccccc1)C(=O)N[C@@H](CS)C(=O)N1CCC[C@H]1C(=O)N[C@@H](CCCNC(=N)N)C(=O)N[C@@H](CCCNC(=N)N)C(=O)N[C@@H](Cc1ccc(O)cc1)C(=O)N[C@@H](CCCCN)C(=O)N[C@@H](CCC(N)=O)C(=O)N[C@H](C(=O)NCC(=O)N[C@H](C(=O)N[C@@H](CS)C(=O)NCC(=O)N[C@@H](CC(C)C)C(=O)N1CCC[C@H]1C(=O)NCC(=O)N[C@H](C(=O)N[C@@H](CCCCN)C(=O)N[C@@H](CS)C(=O)N[C@@H](CS)C(=O)N[C@@H](CCCCN)C(=O)N[C@@H](CCCCN)C(=O)N1CCC[C@H]1C(=O)O)[C@@H](C)O)[C@@H](C)O)[C@@H](C)CC)C(C)C)[C@@H](C)CC)[C@@H](C)O)C(C)C` gave an Activity (Candida albicans [17]) of 69%, an Activity (Candida albicans [18]) of 95% and an Activity (Candida albicans [19]) of 15%. The Activity (Candida albicans [20]) was 54%, the Activity (Candida albicans [21]) was 18% and the Activity (Nakaseomyces glabratus [22]) was 20.2%. For the same molecule, the Activity (Candida albicans [23]) was 95%, the Activity (Candida albicans [24]) was 97.6% and the Activity (Candida albicans [25]) was 24%. It also gave an Activity (Candida albicans [26]) of 86%, an Activity (Candida albicans [27]) of 58.4% and an Activity (Candida albicans [28]) of 29%. It also gave an Activity (Candida albicans [29]) of 24% and an Activity (Nakaseomyces glabratus [30]) of 89.6%.
